SMILES strings stand for the structures. pIC50: −log10 of the molar value. The source made the active and inactive calls. The calls are words filed in the database; no cut-off is given here.

Usually pIC50 stands for −log10 of the IC50, conventionally taken in molar units.

The test system of assay [1] is SK-HEP1. In words: Cytotoxicity against human SKHEP1 cells assessed as cell death after 48 hrs by MTT assay. Type of assay: functional, cell-based. As to conditions: SK-HEP1, 48 h. Summed up:
(§1)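 MTT read-out in SK-Hep-1 cells kept in DMEM with 10% FBS, penicillin/streptomycin and amphotericin B at 37 °C under 5% CO2. Reduced dye solubilized in DMSO and absorbance read at 570 nm. The concentration giving 50% growth inhibition was interpolated from dose–response curves.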
A general note: Formazan colour is commonly taken as a measure of viable cells.

The subject of assay [2] is SK-HEP1. Nature of the assay: Inhibition of CIP2A expression in human SKHEP1 cells at 20 uM after 24 hrs by Western blot analysis. Format: functional, cell-based. Summed up:
(§2)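 SK-Hep-1 cells (3 × 10^5 per 60 mm dish) were treated 24 h, in the primary screen at 20 μM. Lysates were loaded at 40 μg per lane and blotted for CIP2A against actin.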
For orientation: A western blot detects proteins with antibodies after separation by electrophoresis.

Assay [3] addresses Protein CIP2A (Homo sapiens) (UniProt Q8TCG1). In words: Inhibition of CIP2A in human SKHEP1 cells at 5 uM after 30 hrs by Western blot analysis. Format: cell-based. As to conditions: SK-HEP1. Summed up: (§3)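 SK-Hep-1 cells (3 × 10^5 per 60 mm dish) were exposed to 5 μM for 30 h. Lysates were loaded at 40 μg per lane and immunoblotted for CIP2A, phospho-Akt, PARP and actin.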

For assay [4] the target is unchanged. Nature of the assay: Inhibition of CIP2A-mediated PP2A-dependent AKT phosphorylation in human SKHEP1 cells at 5 uM after 30 hrs by Western blot analysis. As to conditions: SK-HEP1. Format: cell-based. In a few lines: as §3
Assay [5] relates to SK-HEP1. Nature of the assay: Induction of apoptosis in human SKHEP1 cells assessed as increase in PARP cleavage at 5 uM after 30 hrs by Western blot analysis. Type of assay: functional, cell-based. Summed up:
as §3

Assay [6] deals with T1, Epidermal growth factor receptor (Homo sapiens, UniProt P00533). Nature of the assay: Inhibition of EGFR phosphorylation in human PC9 cells at 2 uM after 24 hrs by Western blot analysis. Type of assay: cell-based. The following applies: PC-9. In a few lines: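 PC9 cells (3 × 10^5 per 60 mm dish), grown in DMEM with 10% FBS at 37 °C and 5% CO2, were treated 24 h at 2 μM. Lysates were loaded at 40 μg per lane and immunoblotted for EGFR phosphorylation.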
T1 sequence (P00533 whole entry): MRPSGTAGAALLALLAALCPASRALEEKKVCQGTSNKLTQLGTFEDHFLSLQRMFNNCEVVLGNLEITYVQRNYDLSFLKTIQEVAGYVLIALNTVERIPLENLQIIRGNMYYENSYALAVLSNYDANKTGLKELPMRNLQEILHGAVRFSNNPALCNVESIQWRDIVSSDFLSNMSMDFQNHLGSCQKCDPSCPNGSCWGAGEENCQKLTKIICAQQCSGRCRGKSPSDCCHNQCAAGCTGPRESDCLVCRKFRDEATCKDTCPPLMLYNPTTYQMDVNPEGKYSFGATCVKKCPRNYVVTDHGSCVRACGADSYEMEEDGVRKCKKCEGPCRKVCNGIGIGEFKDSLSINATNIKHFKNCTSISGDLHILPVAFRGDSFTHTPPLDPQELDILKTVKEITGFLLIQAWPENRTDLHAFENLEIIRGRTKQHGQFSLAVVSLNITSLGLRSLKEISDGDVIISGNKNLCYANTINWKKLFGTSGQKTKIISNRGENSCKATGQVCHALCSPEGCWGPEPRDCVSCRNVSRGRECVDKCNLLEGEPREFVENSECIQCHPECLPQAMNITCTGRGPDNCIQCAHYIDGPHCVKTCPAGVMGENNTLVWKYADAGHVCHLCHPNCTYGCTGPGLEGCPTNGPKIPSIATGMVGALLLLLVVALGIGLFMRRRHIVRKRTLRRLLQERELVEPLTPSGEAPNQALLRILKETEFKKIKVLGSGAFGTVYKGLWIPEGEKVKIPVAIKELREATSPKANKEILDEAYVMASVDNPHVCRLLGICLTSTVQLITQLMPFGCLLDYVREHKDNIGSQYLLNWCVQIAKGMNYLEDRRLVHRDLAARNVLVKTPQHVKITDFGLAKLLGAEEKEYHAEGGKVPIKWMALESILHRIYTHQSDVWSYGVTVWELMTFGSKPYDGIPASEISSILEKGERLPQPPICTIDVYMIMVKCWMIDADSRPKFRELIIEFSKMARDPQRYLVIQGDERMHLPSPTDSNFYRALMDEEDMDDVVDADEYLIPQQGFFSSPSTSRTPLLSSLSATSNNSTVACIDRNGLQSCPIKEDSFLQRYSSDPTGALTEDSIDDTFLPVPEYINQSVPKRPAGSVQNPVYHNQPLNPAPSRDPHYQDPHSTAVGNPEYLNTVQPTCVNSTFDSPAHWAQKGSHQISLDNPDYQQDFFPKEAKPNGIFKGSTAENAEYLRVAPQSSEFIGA

Assay [7] has as its system SK-HEP1. In words: Inhibition of CIP2A expression in human SKHEP1 cells after 24 hrs by Western blot analysis. Type of assay: functional, cell-based. Summed up: as §2
For assay [8], the system named is SK-HEP1. In words: Induction of apoptosis in human SKHEP1 cells assessed as accumulation at sub-G1 phase at 5 uM after 24 hrs by propidium iodide staining based flow cytometry. Type of assay: functional, cell-based. Summed up: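 SK-Hep-1 cells were treated 24 h at 5 μM, then trypsinized, pelleted, washed in PBS and stained with propidium iodide. Apoptotic cells were counted by flow cytometry as the sub-G1 fraction. Mean of n = 3 with SD; P <0.05 taken as significant.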

The subject of assay [9] is SK-HEP1. Nature of the assay: Induction of apoptosis in human SKHEP1 cells assessed as DNA fragmentation at 5 uM after 24 hrs by ELISA. Type of assay: functional, cell-based. In a few lines:
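DNA fragmentation was measured in SK-Hep-1 cells after 24 h of exposure, using a cell death ELISA kit.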
Background: An ELISA detects its analyte on a solid surface through an enzyme-linked reagent.

Assay [10] concerns the target Protein CIP2A (Homo sapiens) (UniProt Q8TCG1). Nature of the assay: Inhibition of CIP2A-mediated PP2A-dependent AKT phosphorylation in human SKHEP1 cells at 5 uM after 30 hrs by Western blot analysis in presence of okadaic acid. Type of assay: cell-based. The following applies: SK-HEP1.
The test system of assay [11] is SK-HEP1. In words: Cytotoxicity against human SKHEP1 cells assessed as growth inhibition after 48 hrs by MTT assay. Type of assay: functional, cell-based. The following applies: SK-HEP1, 48 h. In a few lines:
as §1

Assay [12] relates to SK-HEP1. Nature of the assay: Cytotoxicity against human SKHEP1 cells assessed as cell death after 24 hrs by MTT assay.
The target of assay [13] is T1, Epidermal growth factor receptor. Nature of the assay: Inhibition of EGFR phosphorylation in human PC9 cells after 24 hrs by Western blot analysis. Type of assay: cell-based, PC-9.

As for `FC(F)(F)c1cc(Nc2ccnc(Nc3ccc(Cl)c(C(F)(F)F)c3)n2)ccc1Cl`, in the assay on SK-HEP1 [1], the pIC50 is 4.86. The inhibition entry in the assay on SK-HEP1 [2] is “Active”.

For the molecule `COc1cc2nc(Cl)nc(Nc3cccc(O)c3)c2cc1OC`, the inhibition result in assay [3] and in assay [4] was “inactive” each time. In the assay with SK-HEP1 [5], the outcome was inactive. Moreover, in the assay with SK-HEP1 [1], the pIC50 is less than 4.40.

Consider `C#Cc1cccc(Nc2nc(Nc3ccc(Oc4ccccc4)cc3)nc3cc(OC)c(OC)cc23)c1`, for which the inhibition result in assay [6] and in assay [10] was “inactive” in each case. The inhibition result in the assay with SK-HEP1 [7] is “Dose-dependent effect”. The inhibition entry (in [3]; in assay [4]; in the assay with SK-HEP1 [2]) was “Active” throughout. The outcome in the assay on SK-HEP1 [5], in the assay on SK-HEP1 [8] and in the assay with SK-HEP1 [9] was Active. Besides, the pIC50 with SK-HEP1 [11] is 5.55. The Activity entry in the assay with SK-HEP1 [12] was “Dose-dependent effect”.

In the case of `C#Cc1cccc(Nc2nc(Nc3ccc(Cl)c(C(F)(F)F)c3)nc3cc(OC)c(OC)cc23)c1`, the pIC50 in the assay on SK-HEP1 [11] is 5.17. Also, the inhibition result in the assay on SK-HEP1 [2] was “Active”.

As for `Clc1nccc(Nc2ccc(Oc3ccccc3)cc2)n1`, the pIC50 in the assay on SK-HEP1 [1] was less than 4.40. Moreover, the inhibition entry in the assay with SK-HEP1 [2] was “inactive”.

As to `C#Cc1cccc(N(C)c2nc(Cl)nc3cc(OC)c(OC)cc23)c1`, in the assay on SK-HEP1 [1], the pIC50 was 4.91.

Consider `COc1cc2nc(Cl)nc(Nc3cccc(Cl)c3)c2cc1OC`, for which the pIC50 in the assay with SK-HEP1 [1] was 4.78.

For the molecule `C#Cc1cccc(Nc2ccnc(Nc3cccc(C#C)c3)n2)c1`, the pIC50 with SK-HEP1 [1] is 5.43. In addition, the inhibition result with SK-HEP1 [2] is “Active”.

On to `COc1cc2nc(Cl)nc(Nc3cccc(Oc4ccc(C#N)cc4)c3)c2cc1OC`, for which, in the assay with SK-HEP1 [1], the pIC50 was less than 4.40.

For `C#Cc1cccc(Nc2nc(Nc3ccc(Oc4ccc(C#N)cc4)cc3)nc3cc(OC)c(OC)cc23)c1`, the pIC50 in the assay with SK-HEP1 [11] was 4.84. The inhibition entry with SK-HEP1 [2] is “Active”.

For `C#Cc1cccc(Nc2ccnc(Cl)n2)c1`, the pIC50 with SK-HEP1 [1] is less than 4.40. For the same molecule, the inhibition entry in the assay with SK-HEP1 [2] is “inactive”.

For `C#Cc1cccc(Nc2nc(Nc3cccc(Oc4ccc(C#N)cc4)c3)nc3cc(OC)c(OC)cc23)c1`, in the assay on SK-HEP1 [11], the pIC50 was 5.41. Further, the inhibition entry with SK-HEP1 [2] was “Active”.

Regarding `C#Cc1cccc(Nc2nc(Cl)nc3cc(OC)c(OC)cc23)c1`, in [13], the pIC50 is less than 5.10.

With `COc1cc2nc(Cl)nc(NCc3ccccc3)c2cc1OC`, in the assay on SK-HEP1 [1], the negative logarithm of the IC50 (pIC50) is 4.70.

For the molecule `Clc1nccc(NCc2ccccc2)n1`, in the assay with SK-HEP1 [1], the pIC50 is less than 4.40. In addition, the inhibition entry with SK-HEP1 [2] was “inactive”.

As to `C#Cc1cccc(Nc2nc(NCc3ccccc3)nc3cc(OC)c(OC)cc23)c1`, the inhibition result in assay [6] is “inactive”. Moreover, the inhibition entry (in assay [3]; in assay [4]; in the assay with SK-HEP1 [2]) was “Active” each time. The outcome with SK-HEP1 [5], with SK-HEP1 [8] and with SK-HEP1 [9] was Active. The pIC50 in the assay with SK-HEP1 [11] is 5.55.

As for `COc1cc2nc(Cl)nc(Nc3ccc(Oc4ccccc4)cc3)c2cc1OC`, the pIC50 in the assay on SK-HEP1 [1] is 4.82.

In the case of `C#Cc1cccc(Nc2nc(Nc3cccc(Cl)c3)nc3cc(OC)c(OC)cc23)c1`, the pIC50 with SK-HEP1 [11] is 5.15. Also, the inhibition result in the assay on SK-HEP1 [2] was “Active”.

In the case of `Clc1cccc(Nc2ccnc(Cl)n2)c1`, the pIC50 in the assay with SK-HEP1 [1] is less than 4.40. The inhibition result in the assay with SK-HEP1 [2] was “inactive”.

In the case of `COc1cc2nc(Cl)nc(Nc3cc(C)ccc3F)c2cc1OC`, the pIC50 in the assay on SK-HEP1 [1] is less than 4.40.

For the molecule `COc1cc2nc(Cl)nc(Nc3ccc(Cl)c(C(F)(F)F)c3)c2cc1OC`, the pIC50 in the assay on SK-HEP1 [1] was 5.06.

Consider `C#Cc1cccc(Nc2nc(Nc3cc(C)ccc3F)nc3cc(OC)c(OC)cc23)c1`, for which the pIC50 in the assay on SK-HEP1 [11] was 5.35. In addition, the inhibition result with SK-HEP1 [2] was “Active”.

Regarding `FC(F)(F)c1cc(Nc2ccnc(Cl)n2)ccc1Cl`, in the assay on SK-HEP1 [1], the negative-log IC50 (pIC50) is less than 4.40. Also, in the assay on SK-HEP1 [2], the inhibition result is “inactive”.

`COc1cc2nc(Cl)nc(Nc3ccc(O)c(C)c3)c2cc1OC`: in the assay with SK-HEP1 [1], the pIC50 is less than 4.40.

These data come from ChEMBL document CHEMBL2146407, “Development of erlotinib derivatives as CIP2A-ablating agents independent of EGFR activity” (Bioorg Med Chem, 2012).
